# Assay results gathered from unrelated publications.
# Compare with care: the assays were run in different laboratories.
# Method: competition with immobilised ligand
# RPS6KA5 C-terminal kinase domain: Ribosomal protein S6 kinase alpha-5, C-terminal kinase domain (RPS6KA5, Homo sapiens, UniProt O75582)
# RPS6KA5 N-terminal kinase domain: Ribosomal protein S6 kinase alpha-5, N-terminal kinase domain (RPS6KA5, Homo sapiens, UniProt O75582)
SMILES,target,read-out,concentration,remaining binding
c1ccc(N2CCN(Cc3nc4ccccc4[nH]3)CC2)nc1,RPS6KA5 C-terminal kinase domain,binding,1 µM,100%
O=C(NCC1CCOCC1)c1n[nH]cc1NC(=O)c1c(F)cccc1F,RPS6KA5 N-terminal kinase domain,binding,1 µM,79%
C[C@H](c1ccnc(Nc2nc3ccc(-c4cc(N(C)C)ncn4)cc3[nH]2)c1)N1CCN(C(=O)CC(F)(F)F)CC1,RPS6KA5 C-terminal kinase domain,cell-free assay,0.1 µM,61%
F[C@@H]1CCN(c2nccc(-c3cnn4ncccc34)n2)C1,RPS6KA5 N-terminal kinase domain,binding,1 µM,100%
Nc1ncc2c(n1)-c1c([nH]c3ccc(C#CC4CC4)cc13)CCCC2,RPS6KA5 N-terminal kinase domain,binding,1 µM,93%
c1cncc(-c2cccc(Nc3nccc(NC4CCCCC4)n3)c2)c1,RPS6KA5 C-terminal kinase domain,binding,10 µM,100%
CN(C)c1ncc(F)c(-c2cnn3ncccc23)n1,RPS6KA5 C-terminal kinase domain,binding,1 µM,89%
O=C(c1ccc(Nc2ncc(Cl)c(-c3cc4ccccc4s3)n2)cc1)N1CCC(N2CCCC2)CC1,RPS6KA5 N-terminal kinase domain,binding,1 µM,100%
CN(c1nccc(-c2cnn3ncccc23)n1)C1CC1,RPS6KA5 N-terminal kinase domain,binding,1 µM,100%
O=C(NCCCN1CCOCC1)c1ccc(Nc2ncc(Cl)c(-c3ccc(Cl)s3)n2)cc1,RPS6KA5 C-terminal kinase domain,binding,1 µM,54%
CC(=O)N1CCC(c2ccc(C(=O)NC3=NCCN3)cc2C(F)(F)F)CC1,RPS6KA5 N-terminal kinase domain,cell-free assay,1 µM,100%
CNC(=O)[C@@H]1CC[C@@H](n2c(-c3ccc4cnccc4c3)nc3ccc(C(=O)NCc4cccc(C(N)=O)c4)cc32)C1,RPS6KA5 N-terminal kinase domain,binding,1 µM,100%
N[C@@H]1CCN(c2nccc(-c3cnn4ncccc34)n2)C1,RPS6KA5 C-terminal kinase domain,binding,1 µM,100%
Nc1c(C(=O)NCc2ccc(C(=O)NCCCC3CCCCC3)cc2)cnn1-c1ccccc1,RPS6KA5 N-terminal kinase domain,cell-free assay,0.1 µM,94%
CN(CCCC(F)(F)F)c1nccc(-c2cnn3ncccc23)n1,RPS6KA5 N-terminal kinase domain,binding,1 µM,100%
Cc1cnc(Nc2ccc(C(=O)N3CCC(N4CCCC4)CC3)cc2)nc1-c1cc2ccccc2s1,RPS6KA5 C-terminal kinase domain,binding,1 µM,96%
Cn1nc(C(=O)NCc2ccc(C(=O)O)cc2)cc1-c1ccc2[nH]ccc2c1,RPS6KA5 N-terminal kinase domain,cell-free assay,0.1 µM,76%
C=CC(=O)N1CCC(C(=O)NCC(=O)N2CCN(c3nc(-c4cnc(N)nc4C(F)F)nc(N4CCOCC4)n3)CC2)CC1,RPS6KA5 C-terminal kinase domain,binding,1 µM,100%
CSc1cccnc1N1CCN(Cc2nc3ccccc3[nH]2)CC1,RPS6KA5 C-terminal kinase domain,cell-free assay,1 µM,100%
C[C@@H]1CCN(c2nccc(-c3cnn4ncccc34)n2)C1,RPS6KA5 N-terminal kinase domain,binding,1 µM,70%
